Experimental data reported in ChEMBL document CHEMBL2034859, “Simple, fast and efficient synthesis of β-keto esters from the esters of heteroaryl compounds, its antimicrobial study and cytotoxicity towards various cancer cell lines” (Bioorg Med Chem Lett, 2012).
Values after ≈ are worked out from the molar mass of the structure shown.

Columns and labels:
HCT-116 [1] = experiment: Cytotoxicity against human HCT116 cells at 10 uM after 48 hrs by WST-1 assay; type: functional
Outline: (§1)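 Cells from ATCC were grown in DMEM with 10% heat-inactivated FBS at 37 °C in 5% CO2. Log-phase cells were seeded at 5 × 10^3 per well and left to recover overnight. They were then exposed to a range of compound concentrations for 48 h, with 0.2% DMSO as the vehicle control. CCK-8 (WST) reagent was added for 2 h and absorbance was measured.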

Calu-1 [2] = experiment: Cytotoxicity against human Calu1 cells at 10 uM after 48 hrs by WST-1 assay; type: functional; outline: as §1
NCI-H460 [3] = experiment: Cytotoxicity against human NCI-H460 cells at 10 uM after 48 hrs by WST-1 assay; type: functional
Outline: (§2)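 Cells from ATCC, grown in DMEM with 10% heat-inactivated FBS at 37 °C in humidified 5% CO2. Log-phase cells seeded at 5 × 10^3 cells/well and left to recover overnight, then exposed to varying compound concentrations for 48 h. Controls received medium with 0.2% DMSO vehicle. CCK-8 ([…]) reagent added at 5 µL/well for 2 h, then absorbance read.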

ACHN [4] = experiment: Cytotoxicity against human ACHN cells at 10 uM after 48 hrs by WST-1 assay; type: functional; outline: as §1
PANC-1 [5] = experiment: Cytotoxicity against human PANC1 cells at 10 uM after 48 hrs by WST-1 assay; type: functional; outline: as §2
Escherichia coli [6] = experiment: Antibacterial activity against Escherichia coli ATCC 25922 after 24 hrs by disc diffusion method; type: functional
Outline: (§3)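 Disc diffusion susceptibility test. The Klebsiella pneumoniae strain was a recultured isolate, not an ATCC stock.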

Talaromyces marneffei [7] = experiment: Antifungal activity against Penicillium marneffei after 3 to 4 days by disc diffusion method; type: functional
Klebsiella pneumoniae [8] = experiment: Antibacterial activity against Klebsiella pneumoniae after 24 hrs; type: functional
Escherichia coli [9] = experiment: Antibacterial activity against Escherichia coli ATCC 25922 after 24 hrs; type: functional; conditions: ATCC 25922, 24 h
Aspergillus fumigatus [10] = experiment: Antifungal activity against Aspergillus fumigatus NCIM 902 after 3 to 4 days by disc diffusion method; type: functional
Klebsiella pneumoniae [11] = experiment: Antibacterial activity against Klebsiella pneumoniae after 24 hrs by disc diffusion method; type: functional; outline: as §3
Pseudomonas aeruginosa [12] = experiment: Antibacterial activity against Pseudomonas aeruginosa ATCC 27853 after 24 hrs by disc diffusion method; type: functional; outline: as §3
Aspergillus fumigatus [13] = experiment: Antifungal activity against Aspergillus fumigatus NCIM 902 after 3 to 4 days; type: functional
Outline: (§4)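 Compounds were dissolved in DMSO and tested by serial plate dilution. Activity was read as the diameter of the inhibition zone, with ciclopiroxolamine as the reference standard. Penicillium marneffei and Trichophyton mentagrophytes were recultured isolates.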

Talaromyces marneffei [14] = experiment: Antifungal activity against Penicillium marneffei after 3 to 4 days; type: functional
[15] = system: Trichophyton mentagrophytes; experiment: Antifungal activity against Trichophyton mentagrophytes after 3 to 4 days; type: functional; outline: as §4
Staphylococcus aureus [16] = experiment: Antibacterial activity against Staphylococcus aureus ATCC 25923 after 24 hrs by disc diffusion method; type: functional; outline: as §3
Pseudomonas aeruginosa [17] = experiment: Antibacterial activity against Pseudomonas aeruginosa ATCC 27853 after 24 hrs; type: functional; conditions: ATCC 27853, 24 h
Aspergillus flavus [18] = experiment: Antifungal activity against Aspergillus flavus NCIM 524 after 3 to 4 days by serial plate dilution method
Staphylococcus aureus [19] = experiment: Antibacterial activity against Staphylococcus aureus ATCC 25923 after 24 hrs; type: functional; conditions: ATCC 25923, 24 h
Aspergillus flavus [20] = experiment: Antifungal activity against Aspergillus flavus NCIM 524 after 3 to 4 days; type: functional
[21] = system: Trichophyton mentagrophytes; experiment: Antifungal activity against Trichophyton mentagrophytes after 3 to 4 days by disc diffusion method; type: functional
Calu-1 [22] = experiment: Cytotoxicity against human Calu1 cells at 1000 nM after 48 hrs by WST-1 assay; type: functional; outline: as §1
HCT-116 [23] = experiment: Cytotoxicity against human HCT116 cells at 1000 nM after 48 hrs by WST-1 assay; type: functional; outline: as §1
ACHN [24] = experiment: Cytotoxicity against human ACHN cells at 1000 nM after 48 hrs by WST-1 assay; type: functional; outline: as §1
PANC-1 [25] = experiment: Cytotoxicity against human PANC1 cells at 1000 nM after 48 hrs by WST-1 assay; type: functional; outline: as §2
NCI-H460 [26] = experiment: Cytotoxicity against human NCI-H460 cells at 1000 nM after 48 hrs by WST-1 assay; type: functional; outline: as §2

Row | MIC (Klebsiella pneumoniae [8]) [µg/mL] | MIC (Escherichia coli [9]) [µg/mL] | MIC (Aspergillus fumigatus [13]) [µg/mL] | MIC (Talaromyces marneffei [14]) [µg/mL] | MIC [15] [µg/mL] | MIC (Pseudomonas aeruginosa [17]) [µg/mL] | MIC (Staphylococcus aureus [19]) [µg/mL] | MIC (Aspergillus flavus [20]) [µg/mL] | Structure (SMILES) | Activity (HCT-116 [1]) [%] | Activity (Calu-1 [2]) [%] | Activity (NCI-H460 [3]) [%] | Activity (ACHN [4]) [%] | Activity (PANC-1 [5]) [%] | inhibition zone (IZ) (Escherichia coli [6]) [mm] | inhibition zone (IZ) (Talaromyces marneffei [7]) [mm] | inhibition zone (IZ) (Aspergillus fumigatus [10]) [mm] | inhibition zone (IZ) (Klebsiella pneumoniae [11]) [mm] | inhibition zone (IZ) (Pseudomonas aeruginosa [12]) [mm] | inhibition zone (IZ) (Staphylococcus aureus [16]) [mm] | inhibition zone (IZ) (Aspergillus flavus [18]) [mm] | further results
1 |  |  |  |  |  |  |  |  | CCOC(=O)CC(=O)c1sc(Cl)nc1C | 48 | 32 | 24 | 37 | 29 |  |  |  |  |  |  |  | 
2 | 6.25 (≈ 25.7 µM) | 6.25 (≈ 25.7 µM) | 12.5 (≈ 51.4 µM) | 12.5 (≈ 51.4 µM) | 12.5 (≈ 51.4 µM) | 6.25 (≈ 25.7 µM) | 6.25 (≈ 25.7 µM) | 12.5 (≈ 51.4 µM) | CCOC(=O)CC(=O)c1nccc2ccccc12 | 26 | 30 | 34 | 30 | 35 | 19 | 18 | 18 | 22 | 20 | 22 | 15 | inhibition zone (IZ) [21]: 17 mm
3 | 6.25 (≈ 27.3 µM) | 6.25 (≈ 27.3 µM) | 6.25 (≈ 27.3 µM) | 6.25 (≈ 27.3 µM) | 6.25 (≈ 27.3 µM) | 6.25 (≈ 27.3 µM) | 6.25 (≈ 27.3 µM) | 6.25 (≈ 27.3 µM) | CCOC(=O)CC(=O)c1cnc(Cl)cn1 | 40 | 31 | 34 | 30 | 14 | 24 | 24 | 26 | 20 | 21 | 23 | 22 | inhibition zone (IZ) [21]: 25 mm
4 |  |  |  |  |  |  |  |  | CCOC(=O)CC(=O)c1nccn1C | 11 | 30 | 14 | 30 | 35 |  |  |  |  |  |  |  | 
5 |  |  |  |  |  |  |  |  | CCOC(=O)CC(=O)c1cnccn1 | 30 | 16 | 20 | 34 | 27 |  |  |  |  |  |  |  | 
6 |  |  |  |  |  |  |  |  | CN1CC[C@H](c2c(O)cc(O)c3c(=O)cc(-c4ccccc4Cl)oc23)[C@H](O)C1 [ALVOCIDIB] |  |  |  |  |  |  |  |  |  |  |  |  | Activity (Calu-1 [22]): 88%; Activity (HCT-116 [23]): 78%; Activity (ACHN [24]): 71%; Activity (PANC-1 [25]): 74%; Activity (NCI-H460 [26]): 71%
7 |  |  |  |  |  |  |  |  | CCOC(=O)C(C)C(=O)c1nccc2ccccc12 (stereo unspecified) | 24 | 20 | 19 | 25 | 30 |  |  |  |  |  |  |  | 
8 |  |  |  |  |  |  |  |  | CCOC(=O)CC(=O)c1cnc2ccccc2c1 | 28 | 23 | 20 | 20 | 26 |  |  |  |  |  |  |  | 
9 |  |  | 6.25 | 6.25 | 3.12 |  |  | 3.12 | Cc1cc(C2CCCCC2)n(O)c(=O)c1.NCCO [CICLOPIROX OLAMINE] |  |  |  |  |  |  | 23 | 26 |  |  |  | 27 | inhibition zone (IZ) [21]: 27 mm
10 |  |  |  |  |  |  |  |  | CCOC(=O)CC(=O)c1cccnc1 | 30 | 30 | 19 | 30 | 35 |  |  |  |  |  |  |  | 
11 |  |  |  |  |  |  |  |  | CCOC(=O)CC(=O)c1ccncc1 | 39 | 12 | 10 | 31 | 10 |  |  |  |  |  |  |  | 
12 |  |  |  |  |  |  |  |  | CCOC(=O)CC(=O)c1cn(C(=O)OC(C)(C)C)c2ccccc12 | 33 | 20 | 39 | 30 | 23 |  |  |  |  |  |  |  | 
13 |  |  |  |  |  |  |  |  | CCOC(=O)CC(=O)c1ccccn1 | 21 | 22 | 36 | 25 | 27 |  |  |  |  |  |  |  | 
14 | 6.25 (≈ 32.2 µM) | 6.25 (≈ 32.2 µM) | 12.5 (≈ 64.4 µM) | 12.5 (≈ 64.4 µM) | 12.5 (≈ 64.4 µM) | 6.25 (≈ 32.2 µM) | 6.25 (≈ 32.2 µM) | 12.5 (≈ 64.4 µM) | CCOC(=O)CC(=O)c1ncccn1 | 23 | 17 | 20 | 10 | 37 | 24 | 17 | 25 | 23 | 22 | 22 | 22 | inhibition zone (IZ) [21]: 18 mm
15 |  |  |  |  |  |  |  |  | Nc1ccn([C@@H]2O[C@H](CO)[C@@H](O)C2(F)F)c(=O)n1 [GEMCITABINE] |  |  |  |  |  |  |  |  |  |  |  |  | Activity (Calu-1 [22]): 71%; Activity (HCT-116 [23]): 74%; Activity (ACHN [24]): 73%; Activity (PANC-1 [25]): 79%; Activity (NCI-H460 [26]): 73%
16 | 6.25 (≈ 19 µM) | 6.25 (≈ 19 µM) | 12.5 (≈ 38.1 µM) | 12.5 (≈ 38.1 µM) | 12.5 (≈ 38.1 µM) | 6.25 (≈ 19 µM) | 6.25 (≈ 19 µM) | 12.5 (≈ 38.1 µM) | CCOC(=O)CC(=O)c1cccc2sc(Br)nc12 | 39 | 19 | 14 | 31 | 27 | 22 | 17 | 18 | 23 | 22 | 21 | 19 | inhibition zone (IZ) [21]: 17 mm
17 | 12.5 (≈ 51.4 µM) | 12.5 (≈ 51.4 µM) | 6.25 (≈ 25.7 µM) | 6.25 (≈ 25.7 µM) | 6.25 (≈ 25.7 µM) | 12.5 (≈ 51.4 µM) | 12.5 (≈ 51.4 µM) | 6.25 (≈ 25.7 µM) | CCOC(=O)CC(=O)c1cc2ccccc2cn1 | 29 | 21 | 17 | 30 | 23 | 19 | 25 | 23 | 23 | 22 | 16 | 27 | inhibition zone (IZ) [21]: 23 mm
18 |  |  |  |  |  |  |  |  | CCOC(=O)CC(=O)c1nccn1CCOC | 28 | 24 | 14 | 21 | 26 |  |  |  |  |  |  |  | 
19 |  |  |  |  |  |  |  |  | CCOC(=O)CC(=O)c1ccncn1 | 20 | 12 | 13 | 15 | 35 |  |  |  |  |  |  |  | 

Row | Structure (SMILES) | MIC (Klebsiella pneumoniae [8]) [µg/mL] | MIC (Escherichia coli [9]) [µg/mL] | MIC (Aspergillus fumigatus [13]) [µg/mL] | MIC (Talaromyces marneffei [14]) [µg/mL] | MIC [15] [µg/mL] | MIC (Pseudomonas aeruginosa [17]) [µg/mL] | MIC (Staphylococcus aureus [19]) [µg/mL] | MIC (Aspergillus flavus [20]) [µg/mL] | Activity (HCT-116 [1]) [%] | Activity (Calu-1 [2]) [%] | Activity (NCI-H460 [3]) [%] | Activity (ACHN [4]) [%] | Activity (PANC-1 [5]) [%] | inhibition zone (IZ) (Escherichia coli [6]) [mm] | inhibition zone (IZ) (Talaromyces marneffei [7]) [mm] | inhibition zone (IZ) (Aspergillus fumigatus [10]) [mm] | inhibition zone (IZ) (Klebsiella pneumoniae [11]) [mm] | inhibition zone (IZ) (Pseudomonas aeruginosa [12]) [mm] | inhibition zone (IZ) (Staphylococcus aureus [16]) [mm] | inhibition zone (IZ) (Aspergillus flavus [18]) [mm] | further results
20 | O=C(O)c1cn(C2CC2)c2cc(N3CCNCC3)c(F)cc2c1=O [CIPROFLOXACIN] | 6.25 (≈ 18.9 µM) | 6.25 (≈ 18.9 µM) |  |  |  | 6.25 (≈ 18.9 µM) | 6.25 (≈ 18.9 µM) |  |  |  |  |  |  | 32 |  |  | 23 | 28 | 23 |  | 
